Assay results taken from publication PMC4415995 (Advances in Therapy, 2015).
Marks after values point to notes of the source that are not given here.

Test system: Japanese patients with T2DM
Assay: Plasma glucose concentrations, 7-day once-daily dosing
Assay type: in vivo, human
Summary of the method: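 Plasma glucose was measured by a glucose dehydrogenase enzymatic UV method. Sampling was pre-breakfast/pre-dose and 0.5–24 h after breakfast on Day −1, after dosing on Days 1 and 7, and pre-breakfast on Days 11 and 14. Standardized ~600 kcal meals were given, with lunch and dinner at 4 and 12 h. AUC, Cmax and tmax were non-compartmental. MPG was the mean of the 0, 2, 4, 6, 12, 14 and 16 h values. LS mean difference vs placebo with 95% CI.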

In the case of CCOc1ccc(Cc2cc([C@@H]3S[C@H](CO)[C@@H](O)[C@H](O)[C@H]3O)c(OC)cc2C)cc1 [Luseogliflozin, (1S)-1,5-anhydro-1-[5-(4-ethoxybenzyl)-2-methoxy-4-methylphenyl]-1-thio-D-glucitol], the “FPG (24 h after dose)” value (2.5 mg OD, Day 1) is reported as 141 ± 23 mg/dL, the “FPG (24 h after dose) LS mean difference vs placebo (95% CI)” value (2.5 mg OD, Day 1) is reported as −23.0 (−31.6, −14.4)* mg/dL and the “MPG0–16h” value (2.5 mg OD, Day 1) is reported as 210 ± 35.7 mg/dL. The “MPG0–16h LS mean difference vs placebo (95% CI)” value (2.5 mg OD, Day 1) was −23.8 (−33.7, −13.9)* mg/dL, the “Plasma glucose AUC0–4h (after breakfast)” value (2.5 mg OD, Day 1) was 868 ± 166 mg·h/dL and the “Plasma glucose AUC0–4h (after breakfast) LS mean difference vs placebo (95% CI)” value (2.5 mg OD, Day 1) was −106 (−159, −53.6)* mg h/dL. For the same compound, the “Plasma glucose AUC4–8h (after lunch)” value (2.5 mg OD, Day 1) was 879 ± 176 mg·h/dL, the “Plasma glucose AUC4–8h (after lunch) LS mean difference vs placebo (95% CI)” value (2.5 mg OD, Day 1) was −147 (−224, −69.0)* mg h/dL and the “Plasma glucose AUC12–16h (after dinner)” value (2.5 mg OD, Day 1) was 944 ± 123 mg·h/dL. For the same compound, the “Plasma glucose AUC12–16h (after dinner) LS mean difference vs placebo (95% CI)” value (2.5 mg OD, Day 1) was −71.1 (−123, −19.2)* mg h/dL, the “Plasma glucose C max0–4h (after breakfast)” value (shortened to “Plasma glucose C max0–4h”) (2.5 mg OD, Day 1) was 254 ± 48.7 mg/dL and the “Plasma glucose C max4–8h (after lunch)” value (2.5 mg OD, Day 1) was 250 ± 54.5 mg/dL. The “Plasma glucose C max4–8h (after lunch) LS mean difference vs placebo (95% CI)” value (2.5 mg OD, Day 1) was −43.5 (−67.2, −19.7)* mg/dL, the “Plasma glucose C max12–16h (after dinner)” value (2.5 mg OD, Day 1) was 279 ± 40.2 mg/dL and the “Plasma glucose C max12–16h (after dinner) LS mean difference vs placebo (95% CI)” value (2.5 mg OD, Day 1) was −26.1 (−44.6, −7.60)* mg/dL. For the same compound, the “FPG (24 h after dose)” value (2.5 mg OD, Day 7) was 122 ± 14 mg/dL, the “FPG (24 h after dose) LS mean difference vs placebo (95% CI)” value (2.5 mg OD, Day 7) was −41.3 (−53.5, −29.0)* mg/dL and the “MPG0–16h” value (2.5 mg OD, Day 7) was 181 ± 21.2 mg/dL. The “MPG0–16h LS mean difference vs placebo (95% CI)” value (2.5 mg OD, Day 7) was −50.1 (−66.7, −33.4)* mg/dL, the “Plasma glucose AUC0–4h (after breakfast)” value (2.5 mg OD, Day 7) was 738 ± 102 mg·h/dL and the “Plasma glucose AUC0–4h (after breakfast) LS mean difference vs placebo (95% CI)” value (2.5 mg OD, Day 7) was −221 (−297, −145)* mg h/dL. For the same compound, the “Plasma glucose AUC4–8h (after lunch)” value (2.5 mg OD, Day 7) was 802 ± 127 mg·h/dL, the “Plasma glucose AUC4–8h (after lunch) LS mean difference vs placebo (95% CI)” value (2.5 mg OD, Day 7) was −250 (−348, −152)* mg h/dL and the “Plasma glucose AUC12–16h (after dinner)” value (2.5 mg OD, Day 7) was 828 ± 63.2 mg·h/dL. The “Plasma glucose AUC12–16h (after dinner) LS mean difference vs placebo (95% CI)” value (2.5 mg OD, Day 7) was −149 (−224, −73.6)* mg h/dL, the “Plasma glucose C max0–4h” value (2.5 mg OD, Day 7) was 219 ± 26.3 mg/dL and the “Plasma glucose C max4–8h (after lunch)” value (2.5 mg OD, Day 7) was 230 ± 30.0 mg/dL. For the same compound, the “Plasma glucose C max4–8h (after lunch) LS mean difference vs placebo (95% CI)” value (2.5 mg OD, Day 7) was −65.6 (−94.0, −37.1)* mg/dL, the “Plasma glucose C max12–16h (after dinner)” value (2.5 mg OD, Day 7) was 250 ± 23.3 mg/dL and the “Plasma glucose C max12–16h (after dinner) LS mean difference vs placebo (95% CI)” value (2.5 mg OD, Day 7) was −36.2 (−61.2, −11.3)* mg/dL. The “FPG (24 h after dose)” value (5 mg OD, Day 1) was 132 ± 12 mg/dL, the “FPG (24 h after dose) LS mean difference vs placebo (95% CI)” value (5 mg OD, Day 1) was −20.8 (−29.5, −12.1)* mg/dL and the “MPG0–16h” value (5 mg OD, Day 1) was 173 ± 26.7 mg/dL. For the same compound, the “MPG0–16h LS mean difference vs placebo (95% CI)” value (5 mg OD, Day 1) was −27.4 (−37.4, −17.4)* mg/dL, the “Plasma glucose AUC0–4h (after breakfast)” value (5 mg OD, Day 1) was 752 ± 87.6 mg·h/dL and the “Plasma glucose AUC0–4h (after breakfast) LS mean difference vs placebo (95% CI)” value (5 mg OD, Day 1) was −100 (−154, −46.5)* mg h/dL. The “Plasma glucose AUC4–8h (after lunch)” value (5 mg OD, Day 1) was 710 ± 120 mg·h/dL, the “Plasma glucose AUC4–8h (after lunch) LS mean difference vs placebo (95% CI)” value (5 mg OD, Day 1) was −104 (−183, −25.1)* mg h/dL and the “Plasma glucose AUC12–16h (after dinner)” value (5 mg OD, Day 1) was 766 ± 118 mg·h/dL. For the same compound, the “Plasma glucose AUC12–16h (after dinner) LS mean difference vs placebo (95% CI)” value (5 mg OD, Day 1) was −133 (−184, −81.7)* mg h/dL, the “Plasma glucose C max0–4h” value (5 mg OD, Day 1) was 231 ± 16.6 mg/dL and the “Plasma glucose C max4–8h (after lunch)” value (5 mg OD, Day 1) was 207 ± 33.1 mg/dL. For the same compound, the “Plasma glucose C max4–8h (after lunch) LS mean difference vs placebo (95% CI)” value (5 mg OD, Day 1) was −32.4 (−56.5, −8.28)* mg/dL, the “Plasma glucose C max12–16h (after dinner)” value (5 mg OD, Day 1) was 225 ± 33.2 mg/dL and the “Plasma glucose C max12–16h (after dinner) LS mean difference vs placebo (95% CI)” value (5 mg OD, Day 1) was −41.8 (−60.2, −23.5)* mg/dL. The “FPG (24 h after dose)” value (5 mg OD, Day 7) was 126 ± 13 mg/dL, the “FPG (24 h after dose) LS mean difference vs placebo (95% CI)” value (5 mg OD, Day 7) was −30.6 (−43.1, −18.1)* mg/dL and the “MPG0–16h” value (5 mg OD, Day 7) was 168 ± 27.8 mg/dL. For the same compound, the “MPG0–16h LS mean difference vs placebo (95% CI)” value (5 mg OD, Day 7) was −38.9 (−55.7, −22.1)* mg/dL, the “Plasma glucose AUC0–4h (after breakfast)” value (5 mg OD, Day 7) was 708 ± 87.5 mg·h/dL and the “Plasma glucose AUC0–4h (after breakfast) LS mean difference vs placebo (95% CI)” value (5 mg OD, Day 7) was −162 (−239, −84.9)* mg h/dL. For the same compound, the “Plasma glucose AUC4–8h (after lunch)” value (5 mg OD, Day 7) was 710 ± 105 mg·h/dL, the “Plasma glucose AUC4–8h (after lunch) LS mean difference vs placebo (95% CI)” value (5 mg OD, Day 7) was −184 (−284, −84.3)* mg h/dL and the “Plasma glucose AUC12–16h (after dinner)” value (5 mg OD, Day 7) was 755 ± 137 mg·h/dL. The “Plasma glucose AUC12–16h (after dinner) LS mean difference vs placebo (95% CI)” value (5 mg OD, Day 7) was −131 (−205, −57.5)* mg h/dL, the “Plasma glucose C max0–4h” value (5 mg OD, Day 7) was 222 ± 19.4 mg/dL and the “Plasma glucose C max4–8h (after lunch)” value (5 mg OD, Day 7) was 211 ± 35.1 mg/dL. For the same compound, the “Plasma glucose C max4–8h (after lunch) LS mean difference vs placebo (95% CI)” value (5 mg OD, Day 7) was −41.0 (−69.8, −12.1)* mg/dL, the “Plasma glucose C max12–16h (after dinner)” value (5 mg OD, Day 7) was 223 ± 38.8 mg/dL and the “Plasma glucose C max12–16h (after dinner) LS mean difference vs placebo (95% CI)” value (5 mg OD, Day 7) was −33.7 (−58.4, −9.02)* mg/dL.
